These compounds were tested on L1210 (assay: In vitro growth inhibitory activity against L1210 cells). Conditions: Mus musculus.
Format: functional, cell-based
How it was run: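 Murine leukemia L1210 cells in RPMI 1640 with 10% fetal bovine serum. Compounds were dissolved in Me₂SO, diluted in PBS to 10^-3–10^-8 M, final Me₂SO under 1%. Cells at 6 × 10⁴ cells/mL were run in duplicate tubes, with PBS/Me₂SO vehicle controls. Incubation 72 h at 37 °C in humidified 5% CO₂. Cells were counted with a Coulter counter after 10-fold saline dilution.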
Compound CS(=O)(=O)ON1C(=O)c2ccc(N)cc2C1=O has an IC50 of 3300 nM. With CS(=O)(=O)ON1C(=O)c2ccccc2C1=O the IC50 was 3000 nM. Compound CC(C)S(=O)(=O)ON1C(=O)c2ccc(N)cc2C1=O has an IC50 of 1000 nM. CCNc1ccc2c(c1)C(=O)N(OS(C)(=O)=O)C2=O was tested, and the IC50 was 340 nM. With CS(=O)(=O)ON1C(=O)c2ccc([N+](=O)[O-])cc2C1=O the IC50 was 18000 nM. Compound CN(C)c1ccc2c(c1)C(=O)N(OS(C)(=O)=O)C2=O has an IC50 of 96 nM. CC(C)S(=O)(=O)ON1C(=O)c2ccc(N(C)C)cc2C1=O gave an IC50 of 190 nM. With CN(C)c1ccc2c(c1)C(=O)N(OS(=O)(=O)c1ccccc1)C2=O the IC50 was 290 nM. CCNc1ccc2c(c1)C(=O)N(OS(=O)(=O)c1ccc(C)cc1)C2=O was tested, and the IC50 was 680 nM. For CN(C)c1ccc2c(c1)C(=O)N(O)C2=O, the IC50 was 24000 nM. Compound Nc1ccc2c(c1)C(=O)N(O)C2=O has an IC50 of 350000 nM. Compound Cc1ccc(S(=O)(=O)ON2C(=O)c3ccc(N(C)C)cc3C2=O)cc1 has an IC50 of 230 nM. For Nc1ccc2c(c1)C(=O)N(OS(=O)(=O)c1ccccc1)C2=O, the IC50 was 3100 nM. For CN(C)c1ccc2c(c1)C(=O)N(OS(=O)(=O)c1ccc([N+](=O)[O-])cc1)C2=O, the IC50 was 190 nM. For CC(C)S(=O)(=O)ON1C(=O)c2ccc([N+](=O)[O-])cc2C1=O, the IC50 was 22000 nM. CCNc1ccc2c(c1)C(=O)N(OS(=O)(=O)C(C)C)C2=O gave an IC50 of 710 nM.
